Reference: ChEMBL document CHEMBL2346664, “Synthesis, characterization and in vitro anticancer evaluation of novel 1,2,4-triazolin-3-one derivatives” (2013)

Columns and labels:
Assay type in all cases: functional
[1] = Growth inhibition of human NCI-ADR-RES cells after 48 hrs by sulforhodamine B assay
Procedure, shortened: (§1)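 NCI 60-cell-line five-dose screen. Cells were plated at 5,000–40,000/well by doubling time and grown 24 h at 37 °C, 5% CO2. Time-zero plates were TCA-fixed. Drug from DMSO stock was tested at 0.01, 0.1, 1, 10 and 100 µM final for 48 h continuous exposure. Read-out was SRB at 515 nm. GI50 is the concentration giving 50% reduction in net protein increase versus untreated control.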

[2] = test system: RPMI-8226; assay: Growth inhibition of human RPMI8226 cells assessed as growth inhibition at 10 uM after 48 hrs by sulforhodamine B assay; details: RPMI-8226, 48 h, read-out: GI
[3] = test system: UACC-62; assay: Growth inhibition of human UACC62 cells assessed as growth inhibition at 10 uM after 48 hrs by sulforhodamine B assay; details: UACC-62, 48 h, read-out: GI
[4] = test system: SF-268; assay: Growth inhibition of human SF268 cells assessed as cell growth at 10 '-5 M after 48 hrs by sulforhodamine B assay; details: SF-268, 48 h, read-out: Activity
[5] = Growth inhibition of human EKVX cells assessed as cell growth at 10 '-6 M after 48 hrs by sulforhodamine B assay; details: read-out: Activity
[6] = test system: MDA-MB-435; assay: Growth inhibition of human MDA-MB-435 cells assessed as cell growth at 10 '-6 M after 48 hrs by sulforhodamine B assay; details: MDA-MB-435, 48 h, read-out: Activity
[7] = test system: BT-549; assay: Growth inhibition of human BT549 cells assessed as cell growth at 10 '-7 M after 48 hrs by sulforhodamine B assay; details: BT-549, 48 h, read-out: Activity
Procedure, shortened: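 Percent growth at each of the five concentrations of the 48 h continuous-exposure NCI SRB screen. Drug stocks were in DMSO at 400× the top final concentration and diluted in medium with gentamicin. Growth was calculated as [(Ti-Tz)/(C-Tz)]×100 when Ti ≥ Tz, or [(Ti-Tz)/Tz]×100 when Ti < Tz. Tz plates were fixed at drug addition; untreated wells served as control. Absorbance was read at 515 nm.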

[8] = test system: OVCAR-8; assay: Growth inhibition of human OVCAR8 cells assessed as cell growth at 10 '-6 M after 48 hrs by sulforhodamine B assay; details: OVCAR-8, 48 h, read-out: Activity
[9] = test system: UO-31; assay: Growth inhibition of human UO31 cells after 48 hrs by sulforhodamine B assay; details: UO-31, 48 h
[10] = test system: A498; assay: Growth inhibition of human A498 cells after 48 hrs by sulforhodamine B assay; details: A498, 48 h
Procedure, shortened: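 NCI 60-cell-line five-dose screen at 0.01, 0.1, 1, 10 and 100 µM final. Cells were plated at 5,000–40,000/well and grown 24 h at 37 °C, 5% CO2, then exposed to drug continuously for 48 h. Adherent cells were fixed with cold TCA (10% final) and stained with SRB; absorbance read at 515 nm. GI50 is the concentration where [(Ti-Tz)/(C-Tz)]×100 = 50, with Tz plates fixed at drug addition.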

[11] = Growth inhibition of human EKVX cells after 48 hrs by sulforhodamine B assay; procedure, shortened: as §1
[12] = test system: SF-539; assay: Growth inhibition of human SF539 cells assessed as cell growth at 10 '-8 M after 48 hrs by sulforhodamine B assay; details: SF-539, 48 h, read-out: Activity
[13] = test system: MOLT-4; assay: Growth inhibition of human MOLT4 cells assessed as cell growth at 10 '-4 M after 48 hrs by sulforhodamine B assay; details: MOLT-4, 48 h, read-out: Activity
[14] = test system: NCI-H460; assay: Growth inhibition of human NCI-H460 cells assessed as cell growth at 10 '-5 M after 48 hrs by sulforhodamine B assay; details: NCI-H460, 48 h, read-out: Activity
[15] = test system: Malme-3M; assay: Growth inhibition of human MALME-3M cells assessed as cell growth at 10 '-4 M after 48 hrs by sulforhodamine B assay; details: read-out: Activity
[16] = test system: MCF7; assay: Growth inhibition of human MCF7 cells assessed as cell growth at 10 '-7 M after 48 hrs by sulforhodamine B assay; details: MCF7, 48 h, read-out: Activity
[17] = test system: PC-3; assay: Growth inhibition of human PC3 cells assessed as growth inhibition at 10 uM after 48 hrs by sulforhodamine B assay; details: PC-3, 48 h, read-out: GI
[18] = test system: SK-MEL-5; assay: Growth inhibition of human SK-MEL-5 cells after 48 hrs by sulforhodamine B assay; details: SK-MEL-5, 48 h
[19] = test system: TK-10; assay: Growth inhibition of human TK10 cells assessed as cell growth at 10 '-4 M after 48 hrs by sulforhodamine B assay; details: TK-10, 48 h, read-out: Activity
[20] = test system: SF-268; assay: Growth inhibition of human SF268 cells assessed as cell growth at 10 '-8 M after 48 hrs by sulforhodamine B assay; details: SF-268, 48 h, read-out: Activity
[21] = test system: HCT-116; assay: Growth inhibition of human HCT116 cells assessed as cell growth at 10 '-4 M after 48 hrs by sulforhodamine B assay; details: HCT-116, 48 h, read-out: Activity
[22] = test system: IGROV-1; assay: Growth inhibition of human IGROV1 cells assessed as growth inhibition at 10 uM after 48 hrs by sulforhodamine B assay; details: IGROV-1, 48 h, read-out: GI
[23] = test system: SNB-19; assay: Growth inhibition of human SNB19 cells assessed as cell growth at 10 '-6 M after 48 hrs by sulforhodamine B assay; details: SNB-19, 48 h, read-out: Activity
[24] = test system: OVCAR-8; assay: Growth inhibition of human OVCAR8 cells assessed as cell growth at 10 '-7 M after 48 hrs by sulforhodamine B assay; details: OVCAR-8, 48 h, read-out: Activity
[25] = test system: MOLT-4; assay: Growth inhibition of human MOLT4 cells after 48 hrs by sulforhodamine B assay; details: MOLT-4, 48 h; procedure, shortened: as §1
[26] = test system: HOP-62; assay: Growth inhibition of human HOP62 cells assessed as cell growth at 10 '-4 M after 48 hrs by sulforhodamine B assay; details: HOP-62, 48 h, read-out: Activity
[27] = test system: OVCAR-5; assay: Growth inhibition of human OVCAR5 cells assessed as cell growth at 10 '-8 M after 48 hrs by sulforhodamine B assay; details: OVCAR-5, 48 h, read-out: Activity
[28] = test system: SN12C; assay: Growth inhibition of human SN12C cells assessed as cell growth at 10 '-8 M after 48 hrs by sulforhodamine B assay; details: read-out: Activity
[29] = test system: UO-31; assay: Growth inhibition of human UO31 cells assessed as cell growth at 10 '-4 M after 48 hrs by sulforhodamine B assay; details: UO-31, 48 h, read-out: Activity
[30] = read-out: LD50 (the source's name)

## Cc1cc(=O)oc2cc(OCCn3c(C)nn(-c4ccc(Cl)cc4)c3=O)ccc12
[1]
  GI50: 1640 nM
  TGI: > 1000 nM
[1]; [30]
  CC50: > 1000 nM
[2]
  inhibition of growth at 10 µM: 69%
[3]
  inhibition of growth at 10 µM: 56.7%
[4]
  growth at 10 µM: 52%
[5]
  growth at 1 µM: 88%
[6]
  growth at 1 µM: -8%
[7]
  growth at 0.1 µM: 104%
[8]
  growth at 1 µM: 97%
[9]
  GI50: 1270 nM
  TGI: > 1000 nM
[9]; [30]
  CC50: > 1000 nM
[10]
  GI50: 1130 nM
  TGI: 3190 nM
[10]; [30]
  CC50: > 1000 nM
[11]
  GI50: 1000 nM
  TGI: > 1000 nM
[11]; [30]
  CC50: > 1000 nM
[12]
  growth at 0.01 µM: 102%
[13]
  growth at 100 µM: 17%
[14]
  growth at 10 µM: 9%
[15]
  growth at 100 µM: 41%
[16]
  growth at 0.1 µM: 93%
[17]
  inhibition of growth at 10 µM: 51.5%
[18]
  GI50: 8480 nM
  TGI: > 1000 nM
[18]; [30]
  CC50: > 1000 nM
[19]
  growth at 100 µM: -3%
[20]
  growth at 0.01 µM: 104%
[21]
  growth at 100 µM: 23%
[22]
  inhibition of growth at 10 µM: 40.3%
[23]
  growth at 1 µM: 80%
[24]
  growth at 0.1 µM: 98%
[25]
  GI50: 4710 nM
  TGI: > 1000 nM
[25]; [30]
  CC50: > 1000 nM
[26]
  growth at 100 µM: -8%
[27]
  growth at 0.01 µM: 105%
[28]
  growth at 0.01 µM: 94%
[29]
  growth at 100 µM: 39%
